Measurements: paper PMC8916014 (Proceedings of the National Academy of Sciences of the …, 2022)

What was measured:
[1] = test system: E. coli ATCC25922 with purified E. coli 70S ribosome; experiment: bacterial ribosome-mediated antimicrobial block assay; assay type: cell-based, Escherichia coli; conditions: 70S ribosome 12.5 nM
Procedure, shortened: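 MBC fold-change against E. coli with exogenous E. coli 70S ribosome was determined by virtual-colony count assay. Polymyxin B and kanamycin served as comparators. Triplicate experiments were reported as mean ± SD, with one- or two-way ANOVA and Bonferroni correction.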

[2] = test system: E. coli ATCC25922 with purified LPS from E. coli O111:B4; experiment: LPS-mediated antimicrobial block assay; assay type: cell-based, Escherichia coli; conditions: LPS 25 μg/mL
Procedure, shortened: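 A virtual-colony count assay gave the fold-change in MBC against E. coli across different concentrations of added purified LPS. Polymyxin B and kanamycin were run as comparators.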

[3] = test system: E. coli ATCC25922 outer membrane; experiment: outer membrane permeability assay; assay type: cell-based, Escherichia coli; conditions: E. coli ATCC25922, 1 h treatment, 0.195–100 μM
Procedure, shortened: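 E. coli ATCC25922 was treated with test compound for 1 h, then probed with NPN. NPN fluorescence intensity served as the measure of outer-membrane permeability and was normalized to relative fluorescence intensity. Experiments were run in triplicate and reported as mean ± SD.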

[4] = test system: K. pneumoniae (ATCC 13883); experiment: in vivo efficacy, K. pneumoniae-induced pneumonia; parameters: species or system C57BL/6 mice; conditions: 2 mg/kg intratracheal
S. aureus (ATCC 25923) = experiment: in vivo efficacy, S. aureus-induced pneumonia; parameters: species or system C57BL/6 mice; conditions: 2 mg/kg intratracheal

Molecule	fold change in MBC in presence of E. coli 70S ribosome [1]	fold change in MBC in presence of LPS [2]	permeability of bacterial OM (NPN fluorescence) [3]	survival rate [4] [%]	efficacy in S. aureus-induced pneumonia (S. aureus (ATCC 25923))
NC[C@H]1O[C@H](O[C@H]2[C@H](O)[C@@H](O[C@H]3O[C@H](CO)[C@@H](O)[C@H](N)[C@H]3O)[C@H](N)C[C@@H]2N)[C@H](O)[C@@H](O)[C@@H]1O [kanamycin]	antagonized	no effect			
polymyxin B [PMB]	failed to affect activity	fourfold	increased the permeability of bacterial OM in a dose-dependent manner	100	ineffective
